Reference: ChEMBL document CHEMBL1153166, “Synthesis and anticancer activities of ageladine A and structural analogs” (Bioorg Med Chem Lett, 2010)
Active and inactive are the calls of the source. The calls are words filed in the database; no cut-off is given here.

Experiments:
[1] = target: T1, 72 kDa type IV collagenase (Homo sapiens, UniProt P08253); assay: Inhibition of MMP2 at 5 uM
Target sequence in this assay (P08253 110-660 limits assumed): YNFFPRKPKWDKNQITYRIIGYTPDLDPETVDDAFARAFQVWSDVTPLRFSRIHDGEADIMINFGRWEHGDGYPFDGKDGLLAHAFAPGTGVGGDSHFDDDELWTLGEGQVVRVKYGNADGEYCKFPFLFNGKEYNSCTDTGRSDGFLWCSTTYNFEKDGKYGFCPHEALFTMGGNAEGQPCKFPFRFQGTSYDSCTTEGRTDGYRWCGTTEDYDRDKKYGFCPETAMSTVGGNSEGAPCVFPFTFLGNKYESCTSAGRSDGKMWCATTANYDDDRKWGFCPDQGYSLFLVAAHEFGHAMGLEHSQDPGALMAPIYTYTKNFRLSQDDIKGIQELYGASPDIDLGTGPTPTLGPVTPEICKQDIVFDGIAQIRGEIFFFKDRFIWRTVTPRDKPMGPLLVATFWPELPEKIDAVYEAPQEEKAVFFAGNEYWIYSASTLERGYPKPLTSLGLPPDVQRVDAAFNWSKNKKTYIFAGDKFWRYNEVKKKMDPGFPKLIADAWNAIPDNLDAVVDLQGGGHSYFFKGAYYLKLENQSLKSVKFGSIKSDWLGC

[2] = target: T1, 72 kDa type IV collagenase; assay: Inhibition of MMP2 at 50 uM
Target sequence in this assay (P08253 110-660 limits assumed): as above

[3] = test system: RPMI-8226; assay: Cytotoxicity against human RPMI8226 cells assessed as reduction of cell viability at 1 uM after 48 hrs by MTS assay; format: functional, cell-based
Procedure, shortened: (§1)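 Multiple myeloma cells were exposed to compound at a single concentration for 48 h, alongside a DMSO vehicle control. Viability was then read by MTS assay. Each value is the mean of three determinations, deviating <10% from the mean.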

[4] = test system: U-266; assay: Cytotoxicity against human U266 cells assessed as reduction of cell viability at 1 uM after 48 hrs by MTS assay; format: functional, cell-based; procedure, shortened: as §1
[5] = test system: MDA-MB-435; assay: Cytotoxicity against human MDA-MB-435 cells assessed as reduction of cell viability after 48 hrs by MTS assay; format: functional, cell-based; conditions: MDA-MB-435, 48 h
Procedure, shortened: (§2)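 IC50 from cell viability read by MTS assay run to the manufacturer's protocol, after 48 h exposure to compound. Each value is the mean of three determinations, deviating <10% from the mean.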

[6] = test system: RPMI-8226; assay: Cytotoxicity against human RPMI8226 cells assessed as reduction of cell viability at 10 uM after 48 hrs by MTS assay; format: functional, cell-based; procedure, shortened: as §1
[7] = test system: KMS-11; assay: Cytotoxicity against human KMS11 cells assessed as reduction of cell viability at 1 uM after 48 hrs by MTS assay; format: functional, cell-based; procedure, shortened: as §1
[8] = test system: A2058; assay: Cytotoxicity against human A2058 cells assessed as reduction of cell viability after 48 hrs by MTS assay; format: functional, cell-based; conditions: A2058, 48 h; procedure, shortened: as §2
[9] = test system: U-266; assay: Cytotoxicity against human U266 cells assessed as reduction of cell viability at 10 uM after 48 hrs by MTS assay; format: functional, cell-based; procedure, shortened: as §1
[10] = test system: KMS-11; assay: Cytotoxicity against human KMS11 cells assessed as reduction of cell viability at 10 uM after 48 hrs by MTS assay; format: functional, cell-based; procedure, shortened: as §1
[11] = test system: DU-145; assay: Cytotoxicity against human DU145 cells assessed as reduction of cell viability after 48 hrs by MTS assay; format: functional, cell-based; conditions: for IC50: DU-145, 48 h; procedure, shortened: as §2
[12] = target: T1, 72 kDa type IV collagenase; assay: Inhibition of MMP2
Target sequence in this assay (P08253 whole entry): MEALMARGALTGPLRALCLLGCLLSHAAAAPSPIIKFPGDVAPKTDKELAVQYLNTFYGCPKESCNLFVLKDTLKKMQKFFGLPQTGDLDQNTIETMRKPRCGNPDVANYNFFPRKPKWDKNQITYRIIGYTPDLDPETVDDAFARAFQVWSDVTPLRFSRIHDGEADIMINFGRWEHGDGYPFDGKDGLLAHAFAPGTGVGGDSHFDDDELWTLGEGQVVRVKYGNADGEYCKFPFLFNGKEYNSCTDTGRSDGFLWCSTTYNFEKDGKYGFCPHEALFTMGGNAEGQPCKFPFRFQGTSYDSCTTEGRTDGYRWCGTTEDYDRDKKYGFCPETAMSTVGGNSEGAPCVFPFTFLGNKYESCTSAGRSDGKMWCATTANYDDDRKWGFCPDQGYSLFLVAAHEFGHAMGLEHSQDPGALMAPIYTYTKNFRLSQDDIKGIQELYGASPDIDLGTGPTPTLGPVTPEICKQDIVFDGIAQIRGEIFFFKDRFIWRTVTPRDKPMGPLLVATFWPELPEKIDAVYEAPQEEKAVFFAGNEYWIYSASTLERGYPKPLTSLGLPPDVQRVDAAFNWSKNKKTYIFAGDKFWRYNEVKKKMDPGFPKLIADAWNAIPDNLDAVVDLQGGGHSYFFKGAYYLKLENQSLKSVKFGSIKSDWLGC

SMILES	inhibition [1]	inhibition [2]	Activity [3]	Activity [4]	IC50 [5]	Activity [6]	Activity [7]	IC50 [8]	Activity [9]	Activity [10]	Activity [11]	IC50 [11]	IC50 [12]
Nc1nc2ccnc(-c3c[nH]c4ccccc34)c2[nH]1	25%	26%											
CC(C)Cc1nccc2nc(N)[nH]c12	31%	22%											
Nc1nc2ccnc(-c3cccc4ccccc34)c2[nH]1	20%												
CC(C)C1=C2NC(N)=NC2C=CC=N1 (stereo not drawn)	28%	52%	Active	Active	6.7 µM	Active	Active	9.5 µM	Active	Active	Dose-dependent effect	7.5 µM	
CC(C)CC1=C2NC(N)=NC2C=CC=N1 (stereo not drawn)	27%	60%	Active	Active	2.9 µM	Active	Active	4.1 µM	Active	Active	Dose-dependent effect	4.3 µM	
NC1=NC2C=CC=NC(c3ccc(Cl)cc3)=C2N1 (stereo not drawn)	27%	54%	Active	Active	3.6 µM	Active	Active	5.1 µM	Active	Active	Dose-dependent effect	6.2 µM	
Nc1nc2ccnc(C3CCCCC3)c2[nH]1	9%	40%											
Nc1nc2c(-c3cc(Br)c(Br)[nH]3)nccc2[nH]1 [AGELADINE A]													1.7 µM
NC1=NC2C=CC=NC(C3CCCCC3)=C2N1 (stereo not drawn)	23%	53%	Active	Active	3.4 µM	Active	Active	4.5 µM	Active	Active	Dose-dependent effect	5 µM	
CC(C)c1nccc2nc(N)[nH]c12	25%	17%											
